Assay results as given in ChEMBL document CHEMBL2010658, “Caspase-1 and -3 inhibiting drimane sesquiterpenoids from the extremophilic fungus Penicillium solitum” (J Nat Prod, 2012).
The source made the active and inactive calls. The calls are words filed in the database; no cut-off is given here.

Tests used:
Caspase-3 (Homo sapiens) = biological target: T1, Caspase-3 (Homo sapiens) (UniProt P42574); assay: (§1) Inhibition of caspase 3 by signal transduction fluorometric assay
T1 sequence (whole entry): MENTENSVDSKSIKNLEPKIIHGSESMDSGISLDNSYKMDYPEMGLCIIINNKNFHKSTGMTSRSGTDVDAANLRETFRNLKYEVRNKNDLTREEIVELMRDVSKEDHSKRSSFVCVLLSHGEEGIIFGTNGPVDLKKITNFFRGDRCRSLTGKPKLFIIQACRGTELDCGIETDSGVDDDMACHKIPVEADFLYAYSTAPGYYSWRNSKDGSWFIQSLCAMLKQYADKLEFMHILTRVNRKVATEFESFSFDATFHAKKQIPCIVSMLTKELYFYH
In short: (§2)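 Fluorometric enzyme inhibition assays. Reference inhibitors were Ac-YVAD-CHO for caspase-1, Ac-DEVD-CHO for caspase-3, and NNGH for MMP-3.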

Caspase-1 (Homo sapiens) = biological target: T2, Caspase-1 (Homo sapiens) (UniProt P29466); assay: (§3) Inhibition of caspase 1 by signal transduction fluorometric assay; in short: as §2
T2 sequence (whole entry): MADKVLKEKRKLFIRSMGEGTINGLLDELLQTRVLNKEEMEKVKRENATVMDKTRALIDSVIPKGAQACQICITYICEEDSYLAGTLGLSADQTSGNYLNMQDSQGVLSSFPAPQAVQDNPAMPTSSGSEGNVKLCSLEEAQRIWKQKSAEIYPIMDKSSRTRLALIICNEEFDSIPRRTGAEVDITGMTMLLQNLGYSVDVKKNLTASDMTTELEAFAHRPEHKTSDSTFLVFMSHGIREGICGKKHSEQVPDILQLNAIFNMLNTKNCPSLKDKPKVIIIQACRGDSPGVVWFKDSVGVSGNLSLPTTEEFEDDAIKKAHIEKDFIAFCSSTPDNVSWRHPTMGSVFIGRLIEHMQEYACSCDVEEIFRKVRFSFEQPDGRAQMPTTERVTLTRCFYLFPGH

[1] = biological target: Stromelysin-1 (Homo sapiens) (UniProt P08254); assay: Inhibition of MMP3 by signal transduction fluorometric assay; in short: as §2
Caspase-3 = biological target: T3, Caspase-3 (Homo sapiens, UniProt P42574); assay: as §1; in short: as §2
T3 sequence (P42574 whole entry): T1 sequence (whole entry)

Caspase-1 = biological target: T4, Caspase-1 (Homo sapiens, UniProt P29466); assay: as §3; in short: as §2
T4 sequence (P29466 whole entry): T2 sequence (whole entry)

THP-1 = assay: Antiinflammatory activity in human THP1 cells assessed as inhibition of titanium dioxide nanowires/LPS-induced IL-1beta production at 1 to 100 uM after 24 hrs by ELISA; type: functional, cell-based
In short: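 PMA-differentiated THP-1 cells (1 μg/mL PMA, 24 h beforehand), grown in RPMI with 10% FBS, 0.05 mM 2-mercaptoethanol and pyruvate. Cells were scraped, pelleted, and resuspended at 1.0 × 10⁶ cells/mL. They were exposed to compound at 1, 10 and 100 μM plus LPS (20 ng/mL) and TiO₂ nanowires (100 μg/mL) for 24 h at 37 °C. IL-1β was measured by ELISA and viability by MTS (490 nm).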

Stromelysin-1 (Homo sapiens), sequence (P08254 100-477 limits assumed): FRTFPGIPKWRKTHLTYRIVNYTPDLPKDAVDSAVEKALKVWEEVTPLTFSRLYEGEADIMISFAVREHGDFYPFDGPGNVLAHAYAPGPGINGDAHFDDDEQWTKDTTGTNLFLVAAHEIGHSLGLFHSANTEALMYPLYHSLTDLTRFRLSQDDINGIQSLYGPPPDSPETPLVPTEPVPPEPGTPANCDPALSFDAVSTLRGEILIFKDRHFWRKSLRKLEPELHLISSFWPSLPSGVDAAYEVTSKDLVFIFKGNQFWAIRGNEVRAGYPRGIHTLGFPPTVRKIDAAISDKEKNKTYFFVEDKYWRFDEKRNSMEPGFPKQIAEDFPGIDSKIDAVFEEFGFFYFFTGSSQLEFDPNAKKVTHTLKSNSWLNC

inhibition (Caspase-3 (Homo sapiens)) | inhibition (Caspase-1 (Homo sapiens)) | inhibition [1] | IC25 (Caspase-3 (Homo sapiens)) [µM] | IC50 (Caspase-3) [µM] | IC50 (Caspase-1) [µM] | Structure (SMILES) | inhibition (THP-1)
 |  |  | 15 | 200 | 100 | CC(=O)N[C@H](C(=O)O[C@H]1CCC(C)(C)[C@@H]2CC=C3C(=O)OC[C@@H]3[C@@]12C)C(C)C (relative stereo) | Active
 |  |  | 10 | 50 | 90 | CC(=O)N[C@H](C(=O)O[C@H]1CCC(C)(C)[C@@H]2CC=C3C(=O)OC[C@]3(O)[C@@]12C)C(C)C (relative stereo) | Active

Continued, compound first:

Structure (SMILES) | inhibition (Caspase-3 (Homo sapiens)) | inhibition (Caspase-1 (Homo sapiens)) | inhibition [1] | IC25 (Caspase-3 (Homo sapiens)) [µM] | IC50 (Caspase-3) [µM] | IC50 (Caspase-1) [µM] | inhibition (THP-1)
CCCCCCCCCC[C@H](C(=O)OC)[C@@](O)(CCC(=O)OC)C(=O)OC | inactive | inactive | inactive |  |  |  | 
CCCCCCCCCC[C@H](C(=O)OC)[C@]1(C(=O)OC)CCC(=O)O1 | inactive | inactive | inactive |  |  |  | 
C=CCCCCCCCC[C@H](C(=O)OC)[C@@](O)(CCC(=O)OC)C(=O)OC | inactive | inactive | inactive |  |  |  | 
